RAD54 inh: blocks human RAD54 Holliday junction branch migration. Q92698. FAM/BHQ fluorescence. inhibition, % at 10.4 µM. 0.14% of 360,000 active. AID 602329;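 active means mean normalized replicate activity at least 40 and at least half of replicates scoring 40 or more; inconclusive means only one of the two criteria met; inactive means mean below 40 and under half of replicates reaching 40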;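 further: 0% = median of neutral control wells and 100% = median of positive control wells; inhibitors cause a drop in the FAM fluorescence signal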
Target sequence (Q92698 whole entry, looked up): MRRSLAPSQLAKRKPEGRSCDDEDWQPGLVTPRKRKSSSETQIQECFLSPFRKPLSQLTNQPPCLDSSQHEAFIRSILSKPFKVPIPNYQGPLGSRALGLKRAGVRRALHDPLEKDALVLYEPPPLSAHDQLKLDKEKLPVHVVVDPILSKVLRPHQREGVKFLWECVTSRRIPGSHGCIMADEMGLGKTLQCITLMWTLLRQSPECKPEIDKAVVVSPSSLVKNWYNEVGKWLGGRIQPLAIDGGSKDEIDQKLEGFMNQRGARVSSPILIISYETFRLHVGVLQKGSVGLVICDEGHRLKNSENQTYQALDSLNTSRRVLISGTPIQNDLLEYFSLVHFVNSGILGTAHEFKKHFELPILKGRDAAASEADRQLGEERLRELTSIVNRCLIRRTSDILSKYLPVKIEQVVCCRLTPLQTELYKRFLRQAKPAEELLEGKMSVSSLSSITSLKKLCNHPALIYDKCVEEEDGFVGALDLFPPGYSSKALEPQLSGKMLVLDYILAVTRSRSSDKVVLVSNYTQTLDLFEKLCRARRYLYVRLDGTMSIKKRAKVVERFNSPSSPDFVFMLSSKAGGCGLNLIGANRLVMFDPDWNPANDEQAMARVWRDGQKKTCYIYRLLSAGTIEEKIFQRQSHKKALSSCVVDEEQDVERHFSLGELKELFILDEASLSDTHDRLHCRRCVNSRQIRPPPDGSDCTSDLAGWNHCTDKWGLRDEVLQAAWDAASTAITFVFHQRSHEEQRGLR
RAD52 anneal inh: blocks human RAD52 DNA annealing. P43351. recombinant RAD52 DNA annealing, FRET fluorescence. inhibition, % at 18.7 µM. 0.46% of 360,000 active. AID 651710;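 active means every replicate showing at least 50% inhibition; inconclusive means mean inhibition at least 50% but not in every replicate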
PglD DTNB: blocks C. jejuni PglD acetyltransferase activity; AID 602405; purified PglD enzyme, DTNB colorimetric CoA detection; inhibition, % at 12.5 µM; 0.098% of 360,000 active; in the data active means inhibition above about 16%, passing the limit was not always enough; inconclusive means no clear call, values can overlap the other calls
XiGFP reactiv: reactivates the inactive X chromosome in mouse fibroblasts; XiGFP mouse fibroblasts, % GFP-positive cells imaging, 3 d; cells co-treated with 5-aza-dC sensitizer; scaled so ellipticine positive control = 100%; activation, % at 7.58 µM; 0.055% of 360,000 active;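 active means mean normalized replicate activation at least 10% and every replicate at or above 10%; inconclusive means only one of the two criteria met; inactive means mean below 10% and not all replicates reach 10%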;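 further: 0% = median of on-plate neutral control wells and 100% = ellipticine 6 µM median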
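System: XiGFP fibroblasts, SV40-immortalized. Medium: DMEM plus 5-aza-dC sensitizer. Doses: single point. Timing: 3 d treatment, 15 min room-temperature fixation. Control set: ellipticine 6 µM.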
E-selectin induc: E-selectin induction on HUVECs; HUVEC E-selectin immunofluorescence imaging; normalized: neutral wells 0, TNF-alpha wells 100; activation, % at 7.58 µM; 0.37% of 260,000 active; AID 686992;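 active means mean E-selectin-positive cell signal at least 10% of the positive control, reached in at least 60% of replicates, without over 20% cell loss; inconclusive means no rule given, readout overlaps actives, possibly toxicity-flagged; inactive means the rest, including those meeting only one limit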
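System: HUVEC / Compound: single concentration / Signal: immunofluorescence imaging / Read-out: percent E-selectin-positive cells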
rRNA inh HTS: inhibits bacterial ribosomal RNA function over humanized ribosomes; E. coli WT GFP vs humanized-ribosome RFP mutants, fluorescence, 24 h; hits give low values; DMSO median 0, no signal -100; GFP signal change (wild-type ribosome), % (no concentration beside the values); 1.6% of 350,000 active;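 active means significant combined selectivity score with lowered wild-type GFP, culture density cut under 30%, mutant RFP and density less affected; inactive means any of these conditions unmet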
RAD52 DNA ctr: counter-screen for RAD52 inhibitors: DNA binding compounds; Salmon sperm DNA/acridine orange FP displacement; shares compounds with RAD52 anneal inh; AC50, µM; 8% of 1,000 active;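 active means fitted half-maximal concentration for signal loss at or below twice the highest dose tested, in every separate run, actives reach about 64 µM in these data; inconclusive means runs disagree, or flat partial signal loss, or poor fit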
HepG2 tox: cytotoxic compounds in HepG2 cells; shares compounds with rRNA inh HTS; HepG2 viability, ATP luminescence, 72 h; activity change, negative = cytotoxicity, unspecified at 26 µM; 30 tested, under 10 active; AID 743480;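 active means compounds whose fitted half-maximal signal-loss concentration is at most twice their highest valid dose; inconclusive means flat curve with 30 to 70% signal loss, or poor fit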
AID977621: growth inhibition of wild-type GFP E. coli, dose response, H69 mutant RFP, cherry-pick. shares compounds with rRNA inh HTS. 1,900 tested, under 10 active. E. coli wild-type GFP strain growth, fluorescence, 24 h. activity change, negative = inhibition at 50 µM;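 active means Wild-type ribosome reporter drop at least double the humanized mutant ribosome reporter drop, growth loss under a set limit; inconclusive means no clear call, values can overlap the other calls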;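 further: wild-type GFP and H69 mutant RFP strains grown together 50/50 in each well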
AID977628: growth of wild-type and h24-humanized E. coli strains – h24 mutant RFP vs wild-type GFP, cherry-pick, dose response; E. coli WT GFP strain growth, fluorescence, 24 h; shares compounds with rRNA inh HTS; 1,900 tested, under 10 active; activity change, negative = inhibition at 50 µM;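 active means compound lowering the normal-ribosome reporter at least twice as much as the humanized-ribosome reporter, growth loss under a set limit; inconclusive means no clear call, values can overlap the other calls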;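 further: wild-type GFP and h24 humanized RFP strains co-cultured 1 to 1 per well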
* marks the source's active call; other numbers are inactive results; i = inactive; ? = inconclusive; . = not tested or not shown. In the library only some 2% were active in any assay of this set; here they are far more common.

SMILES	RAD54 inh	RAD52 anneal inh	PglD DTNB	XiGFP reactiv	E-selectin induc	rRNA inh HTS	RAD52 DNA ctr	others
CN(C)CCCN(C(=O)c1ccco1)c1nc2ccc(Br)cc2s1	.	57*	.	0	.	-3	i
Cc1ccc2nc(N=C(N)N)nc(C)c2c1	?	51*	-2	0	.	-18	i
CS(=O)(=O)N(CC(=O)N1CCCCCC1)c1cccc(Br)c1	3	.	0	.	.	.	.
COCC(=O)N1CC2(CCN(Cc3nccs3)CC2)c2c(n(C)c3cc(OC)ccc23)[C@@H]1CO	.	4	.	0	1	-3	.
CN(CCCS(=O)(=O)[O-])c1ccc(/C=C/c2ccc3ccccc3[n+]2C)cc1	-6	-27	6	0	0	6	.
CC1(C)Cc2c(c(N3CCCC3)nc3sc4c(N5CCN(CCO)CC5)ncnc4c23)CO1	25	58*	-4	.	.	-21	i
O=C(C[C@@H]1CC[C@@H]2[C@H](COC[C@@H](O)CN2C(=O)Nc2cccc(F)c2)O1)NCc1ccccc1F	1	13	-5	0	0	-23	.
Cc1cc(C(=O)Nc2cccc3c2O[C@H](CN(C)Cc2ccc(Oc4ccccc4)cc2)[C@@H](C)CN([C@H](C)CO)C3=O)n(C)n1	0	-21	0	0	-1	-2	.
COc1cc2c(cc1[N+](=O)[O-])-c1ccc([N+](=O)[O-])cc1C2	-2	-75	-2	0	0	-23*	.	HepG2 tox=-23;AID977628=?
O=C(C[C@@H]1C=C[C@@H](NC(=O)C2CCOCC2)[C@H](CO)O1)NCc1ccccc1Cl	.	5	.	0	-1	2	.
COc1cc2c[n+](C)c3c4ccccc4ccc3c2cc1OC	.	104*	.	0	.	.	?
CC(C)(C)NS(=O)(=O)c1ccc(OCC(=O)NCCC2=CCCCC2)cc1	2	-6	-3	.	.	-1	.
COCC(=O)N[C@H]1CC[C@H](CC(=O)NCc2ccccc2OC)O[C@@H]1CO	3	8	-2	0	0	-2	.
COc1cc(-c2ccc(N3C(c4ccsc4)=Cc4ccc(F)cc4C3c3c[nH]c4ccc(C#N)cc34)cc2)cc(OC)c1OC (stereo unspecified)	.	71*	.	0	0	-25*	i	AID977621=-5.6;AID977628=-2.1
c1ccc(-c2cc3c(N4CCCC4)ncnc3s2)cc1	.	-11	.	0	.	3	.
CCN(CC)CCCN(C(=O)c1ccco1)c1nc(-c2ccc(C)cc2)cs1	25	52*	3	0	1	-34*	i	AID977621=?;AID977628=?
Cc1cc(N2CCN(C)CC2)nc2ccc(NC(=S)NCCC(C)C)cc12	28	61*	-5	0	.	-12	i
CC(C)CC#Cc1ccc2c(c1)O[C@H](CN(C)C)[C@@H](C)CN([C@@H](C)CO)S2(=O)=O	-6	26	2	0	.	-1	.
Nc1ccc2nc(-c3ccc(Cl)cc3)[nH]c2c1	7	51*	0	0	3	-17*	i	AID977628=-8.8
C[C@@H]1CN([C@@H](C)CO)C(=O)c2cc(NS(=O)(=O)c3cn(C)cn3)ccc2O[C@@H]1CN(C)CC1CC1	11	4	1	0	0	7	.
CN(C)CC#Cc1ccc([C@@H]2[C@@H](CO)N3CCCCN(C(=O)C4CC4)C[C@@H]23)cc1	4	-6	4	.	.	.	.
OC(c1ccccc1)(c1ccccc1)C1CCN(CCCOc2ccccc2Cl)CC1	.	55*	.	0	0	-48	i
COC(=O)[C@]1(CCC(=O)OC(C)(C)C)N=C(c2ccc(OCCCO)cc2)O[C@@H]1c1ccccc1N=[N+]=[N-]	0	-5	14	.	.	.	.
COc1ccc(S(=O)(=O)N(C)C[C@@H]2Oc3ccc(NS(C)(=O)=O)cc3C(=O)N([C@H](C)CO)C[C@H]2C)cc1	-5	4	8	-1	-5	0	.
COc1ccc(N2CCc3c(C)nc4c(OC)cc(OC)cc4c32)cc1	.	87*	.	0	0	-21	i
SMILES	RAD54 inh	RAD52 anneal inh	PglD DTNB	XiGFP reactiv	E-selectin induc	rRNA inh HTS	RAD52 DNA ctr	others
C[C@H]1CCCCO[C@@H](CN(C)S(=O)(=O)c2ccccc2)[C@@H](C)CN([C@@H](C)CO)C(=O)c2cc(NC(=O)NC3CCCCC3)ccc2O1	-7	.	-2	0	1	-2	.
CNC(=O)C[C@H]1CC[C@@H]2[C@H](COc3ccc(NC(=O)c4ccc(F)cc4)cc3C(=O)N2C)O1	-6	-9	0	0	0	2	.
COCC(=O)N(C)C[C@H]1Oc2cc(-c3ccccc3F)ccc2S(=O)(=O)N([C@H](C)CO)C[C@@H]1C	-2	-1	-2	0	0	-2	.
COc1ccccc1CNC(=O)CSc1ccc(C)cc1	.	-9	.	0	.	-16*	.	AID977621=-6.4
CN1C(=O)c2cc(NC(=O)c3cnccn3)ccc2OC[C@H]2O[C@@H](CC(=O)NCC3CC3)CC[C@@H]21	.	-6	.	0	0	2	.
Cc1nc([N+](=O)[O-])c(SCC(N)=O)n1Cc1ccccc1	.	6	.	0	.	20	.
COc1cc(OC)nc(Nc2nc(C(N)CCc3ccccc3)cs2)n1 (stereo unspecified)	13	62*	4	0	0	-36	i
C[C@H]1CN([C@@H](C)CO)C(=O)c2cc(C#CC3CC3)cnc2O[C@H]1CN(C)Cc1ccccc1C(=O)O	1	-26	-2	0	0	0	.
CN1CCN(CCCNC(=O)c2ccc(/C=C3\Sc4ccccc4N(Cc4ccccc4F)C3=O)cc2)CC1	.	90*	.	.	0	-58	i
NCCCC[C@H]1CN=C(N)N1CCC12CC3CC(CC(C3)C1)C2	7	57*	-2	0	0	9	i
